A value given as a limit tells only on which side of the number the result lay.

Results on 25 compounds are retold here after ChEMBL document CHEMBL1821585, “Fluorinated cannabinoid CB2 receptor ligands: synthesis and in vitro binding characteristics of 2-oxoquinoline derivatives” (Bioorg Med Chem, 2011).

A short description of test [1]: Selectivity ratio of Ki for CB1 receptor to Ki for CB2 receptor.
The target in test [2] is T1, Cannabinoid receptor 2 (Homo sapiens, UniProt P34972). The test is described as follows: Binding affinity to CB2 receptor.
Test [3] deals with T2, Cannabinoid receptor 1 (Homo sapiens, UniProt P21554). Kind of test: Displacement of [3H]CP-55940 from human CB1 receptor expressed in human U87 cells after 1 hr by scintillation counting. In kind it is cell-based, U-87MG ATCC. A digest of the protocol: (§1)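 Membranes from lentivirally transduced U87 glioblastoma cells stably expressing hCB1 or hCB2, sorted on an mKateS158A co-reporter. Cells at 80–90% confluence were homogenised in 50 mM Tris-HCl, 5 mM MgCl2, 2.5 mM EDTA, pH 7.4. Aliquots of 30–50 μg protein were incubated 1 h at 4°C with 2.8 nM [3H]CP-55,940 plus graded compound concentrations, then GF/C-filtered. Ki was derived from the competition curves.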
(Loss of bound radioactivity is the signal in a displacement assay; it reports binding, not function.)

Test [4] concerns the target T1, Cannabinoid receptor 2. Kind of test: Displacement of [3H]CP-55940 from human CB2 receptor expressed in human U87 cells after 1 hr by scintillation counting. The test is classed as cell-based, U-87MG ATCC. A digest of the protocol:
as §1

The species named for another test is Homo sapiens. Kind of test: Selectivity ratio of Ki for human CB1 receptor to Ki for human CB2 receptor.
Test [5] deals with T2, Cannabinoid receptor 1. Kind of test: Binding affinity to CB1 receptor.

T2 sequence (P21554 whole entry): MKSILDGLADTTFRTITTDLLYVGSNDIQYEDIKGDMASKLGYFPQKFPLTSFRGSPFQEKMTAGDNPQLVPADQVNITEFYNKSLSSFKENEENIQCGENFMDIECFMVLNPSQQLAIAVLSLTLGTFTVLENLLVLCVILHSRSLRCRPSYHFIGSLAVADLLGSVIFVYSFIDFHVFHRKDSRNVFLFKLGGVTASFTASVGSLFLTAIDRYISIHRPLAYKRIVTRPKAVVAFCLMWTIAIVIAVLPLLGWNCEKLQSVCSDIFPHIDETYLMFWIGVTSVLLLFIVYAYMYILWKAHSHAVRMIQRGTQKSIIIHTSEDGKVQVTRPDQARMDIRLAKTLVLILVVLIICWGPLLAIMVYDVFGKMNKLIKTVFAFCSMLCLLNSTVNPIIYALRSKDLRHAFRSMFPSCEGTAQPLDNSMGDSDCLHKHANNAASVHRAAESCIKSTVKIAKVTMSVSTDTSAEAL
T1 sequence (P34972 whole entry): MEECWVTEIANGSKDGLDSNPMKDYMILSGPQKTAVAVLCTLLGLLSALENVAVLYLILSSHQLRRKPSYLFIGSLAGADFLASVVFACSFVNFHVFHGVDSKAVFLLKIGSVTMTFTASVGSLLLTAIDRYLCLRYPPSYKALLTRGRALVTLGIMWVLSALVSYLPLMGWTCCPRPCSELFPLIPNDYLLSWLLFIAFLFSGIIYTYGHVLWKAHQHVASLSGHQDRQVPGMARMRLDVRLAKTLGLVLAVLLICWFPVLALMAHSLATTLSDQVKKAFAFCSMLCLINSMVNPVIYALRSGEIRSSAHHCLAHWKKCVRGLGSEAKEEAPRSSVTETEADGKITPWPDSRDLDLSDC

In general, Ki refers to the dissociation constant of the complex between target and ligand, obtained from inhibition or displacement. A low value points to tighter binding. As to `COc1ccc2c(c1)c(CCN1CCOCC1)c(C)n2C(=O)c1cccc(Cl)c1Cl`, the Ratio Ki in test [1] was found to be 146. The compound further registered a Ki at Cannabinoid receptor 2 [2] of 14 nM.
For `COc1ccc2cc(C(=O)NCCc3ccc(F)cc3)c(=O)[nH]c2c1OC`, the results for the Ki on Cannabinoid receptor 1 [3] and at Cannabinoid receptor 2 [4] were over 10 µM and 0.005 µM, respectively.
`COc1ccc2cc(C(=O)NCC(F)c3ccccc3)c(=O)[nH]c2c1OC` (centres undefined): the Ki was over 10 µM on Cannabinoid receptor 1 [3] and 0.022 µM at Cannabinoid receptor 2 [4]. Further, in the test filed under Homo sapiens, the Ratio Ki is over 454.
Regarding `CCCCOc1c(OC)ccc2cc(C(=O)NCCc3cn(CCF)nn3)c(=O)[nH]c12`, the Ki at Cannabinoid receptor 1 [3] is over 10 µM; on Cannabinoid receptor 2 [4] it was 2.4 µM. Further, the Ratio Ki in the test filed under Homo sapiens was over 4.
For `CCCCOc1c(OC)ccc2cc(C(=O)O)c(=O)[nH]c12`, in test [1], the Ratio Ki amounted to 28300. In addition, at Cannabinoid receptor 2 [2], the Ki stood at 0.032 nM.
As to `CCCCOc1c(OC)ccc2cc(C(=O)NCCCF)c(=O)[nH]c12`, the Ki was over 10 µM at Cannabinoid receptor 1 [3] and 0.058 µM on Cannabinoid receptor 2 [4]. The Ratio Ki in the test listed under Homo sapiens was over 172.
Take `CCCCCOc1c(OC)ccc2cc(C(=O)NCCN3CCOCC3)c(=O)n(C)c12`: the Ratio Ki in test [1] was found to be 11000.
In the case of `COc1ccc2cc(C(=O)NCCF)c(=O)[nH]c2c1OC`, the Ki on Cannabinoid receptor 1 [3] and on Cannabinoid receptor 2 [4] was over 10 µM in each case. Also, in the test filed under Homo sapiens, the Ratio Ki was over 1.
On to `Cc1ccc(Cn2nc(C(=O)N[C@@H]3C(C)(C)[C@@H]4CC[C@@]3(C)C4)cc2-c2ccc(Cl)c(C)c2)cc1`, for which the Ratio Ki in test [1] turned out to be 32.
On to `CCCCOc1c(OC)ccc2cc(C(=O)NCc3cn(CCF)nn3)c(=O)[nH]c12`, for which the results for the Ki on Cannabinoid receptor 1 [3] and at Cannabinoid receptor 2 [4] were over 10 µM and 0.62 µM, respectively. Moreover, the Ratio Ki in the test listed under Homo sapiens is over 16.
The matching figures for `COc1ccc2cc(C(=O)NCc3ccc(F)cc3)c(=O)[nH]c2c1OC`: over 10 µM, over 10 µM and over 1.
Consider `CCCCCCC(C)(C)c1cc(OC)c(C2CCCC(C)(O)C2)c(OC)c1` (centres undefined), for which, in test [1], the Ratio Ki came out at 220. Besides, the results for the Ki on Cannabinoid receptor 1 [5] and at Cannabinoid receptor 2 [2] were 5.05 µM and 23 nM, respectively.
As to `CCCCOc1c(OC)ccc2cc(C(=O)NCc3ccc(F)cc3)c(=O)[nH]c12`, the Ki was over 10 µM at Cannabinoid receptor 1 [3] and 0.0028 µM on Cannabinoid receptor 2 [4]. The Ratio Ki in the test filed under Homo sapiens is over 3570.
On to `CCCCCOc1c(OC)ccc2cc(C(=O)NCCc3ccncc3)c(=O)[nH]c12`, for which the Ratio Ki in test [1] is 20800. The compound also yielded a Ki on Cannabinoid receptor 2 [2] of 0.01 nM.
With `CCCCCC(C)(C)c1cc(OC)c2c(c1)OC(C)(C)[C@@H]1CCC(C)=C[C@@H]21`, the Ratio Ki in test [1] amounted to 170.
With `CCCOc1c(OC)ccc2cc(C(=O)NCCc3ccc(F)cc3)c(=O)[nH]c12`, the Ratio Ki in test [1] stood at 16000.
The same measure, in the same setting: the result for `Cc1c(C(=O)NN2CCCCC2)nn(-c2ccc(Cl)cc2Cl)c1-c1ccc(Cl)cc1` reads 32.
Consider `CCCCOc1c(OC)ccc2cc(C(=O)NCC(F)c3ccccc3)c(=O)[nH]c12` (centres undefined), for which the Ki is over 10 µM at Cannabinoid receptor 1 [3] and 0.0008 µM on Cannabinoid receptor 2 [4]. Also, the Ratio Ki in the test listed under Homo sapiens is over 12500.
`CCCCOc1c(OC)c([N+](=O)[O-])cc2cc(C(=O)NCCc3ccc(F)cc3)c(=O)[nH]c12`: the Ki on Cannabinoid receptor 1 [3] is over 10 µM; at Cannabinoid receptor 2 [4], 0.0014 µM. The Ratio Ki in the test filed under Homo sapiens is over 7140.
On to `CCCCCc1cc2cc(C(=O)OC)c(=O)[nH]c2c(O)c1OC`, for which the Ratio Ki in test [1] is 262000. The compound also returned a Ki on Cannabinoid receptor 2 [2] of 0.014 nM.
Consider `CCCCCc1cc2cc(C(=O)NCCc3ccc(F)cc3)c(=O)n(C)c2c(O)c1OC`, for which the Ratio Ki in test [1] came out at 20100. For the same compound, the Ki was 864 µM on Cannabinoid receptor 1 [5] and 0.043 nM at Cannabinoid receptor 2 [2].
In the case of `CCCCOc1c(OC)ccc2cc(C(=O)NCCc3ccc(F)cc3)c(=O)[nH]c12`, the Ki was over 10 µM at Cannabinoid receptor 1 [3] and 0.0024 µM at Cannabinoid receptor 2 [4]. The Ratio Ki in the test listed under Homo sapiens is over 4170.
With `CCCCCc1cc2cc(C(=O)NCCc3ccc(F)cc3)c(=O)[nH]c2c(O)c1OC`, the Ratio Ki in test [1] amounted to 66600. Besides, the Ki at Cannabinoid receptor 1 [5] came out at 2400 µM; on Cannabinoid receptor 2 [2] it was 0.036 nM.
In general, IC50 refers to the concentration at which inhibition is half-maximal. A low value points to greater potency in that assay. For the compound `CCCCOc1c(OC)ccc2cc(C(=O)NCCc3ccc(N)cc3)c(=O)[nH]c12`, at Cannabinoid receptor 2 [2], the IC50 was 0.00158 µM and the Ki is 22.3 nM.
Turning to `CCCCOc1c(OC)ccc2cc(C(=O)NCCF)c(=O)[nH]c12`, the figures for the Ki at Cannabinoid receptor 1 [3] and on Cannabinoid receptor 2 [4] were over 10 µM and 0.486 µM, respectively. In the test filed under Homo sapiens, the Ratio Ki was over 20.5.
